Legend:
[1] = Inhibition of Influenza B virus (B/Malaysia/2506/2004) neuraminidase using fluorogenic substrate 2'-(4-methylumbelliferyl)-alpha-D-N-acetylneuraminic acid preincubated with inhibitor for 30 mins measured after 15 mins by fluorescence analysis
Procedure, shortened: (§1)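 Purified intact virions served as the NA source. They were preincubated 30 min at room temperature with two-fold inhibitor dilutions in 50 mM sodium acetate pH 6.0, 100 µM CaCl2, 320 µM MgCl2 and 60 mM NaCl. 100 µM MUNANA was added, then incubated 15 min at 37 °C and stopped with 5 volumes 0.2 M glycine-NaOH pH 11. IC50 came from a log(inhibitor)-normalized response fit, cross-checked from the linear region of fractional activity versus concentration.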

[2] = target: T1, Neuraminidase (Influenza A virus, UniProt B4URF0); assay: Inhibition of Influenza A virus (A/Wisconsin/67/2005(H3N2)) neuraminidase using fluorogenic substrate 2'-(4-methylumbelliferyl)-alpha-D-N-acetylneuraminic acid preincubated with inhibitor for 30 mins measured after 15 mins by fluorescence analysis; procedure, shortened: as §1
[3] = target: T1, Neuraminidase; assay: Inhibition of Influenza A virus (A/Uruguay/716/2007(H3N2)) neuraminidase using fluorogenic substrate 2'-(4-methylumbelliferyl)-alpha-D-N-acetylneuraminic acid preincubated with inhibitor for 30 mins measured after 15 mins by fluorescence analysis; procedure, shortened: as §1
[4] = target: T1, Neuraminidase; assay: Inhibition of Influenza A virus (A/Solomon Islands/3/2006(H1N1)) neuraminidase using fluorogenic substrate 2'-(4-methylumbelliferyl)-alpha-D-N-acetylneuraminic acid preincubated with inhibitor for 30 mins measured after 15 mins by fluorescence analysis; procedure, shortened: as §1
[5] = Inhibition of Influenza B virus (B/Malayasia/5206/04) neuraminidase using fluorogenic substrate 2'-(4-methylumbelliferyl)-alpha-D-N-acetylneuraminic acid preincubated with inhibitor for 30 mins measured after 15 mins by fluorescence analysis; procedure, shortened: as §1
[6] = target: T1, Neuraminidase; assay: Inhibition of Influenza A virus (A/Brisbane/59/2007(H1N1)) neuraminidase using fluorogenic substrate 2'-(4-methylumbelliferyl)-alpha-D-N-acetylneuraminic acid preincubated with inhibitor for 30 mins measured after 15 mins by fluorescence analysis; procedure, shortened: as §1
[7] = target: T1, Neuraminidase; assay: Inhibition of influenza A virus neuraminidase
Procedure, shortened: (§2)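 Enzyme source was purified intact virions. Then 100 μM 2'-(4-methylumbelliferyl)-α-D-N-acetylneuraminic acid was added and incubated 15 min at 37 °C. Reactions were stopped with 0.2 M glycine-NaOH pH 11. IC50 came from normalized log(inhibitor)-response fitting, cross-checked against the linear region of fractional activity versus concentration.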

[8] = Inhibition of influenza B virus neuraminidase
Procedure, shortened: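 Purified intact influenza B virions as neuraminidase source. Preincubated 30 min at room temperature with two-fold inhibitor dilutions in 50 mM sodium acetate pH 6.0, 100 μM CaCl2, 320 μM MgCl2, 60 mM NaCl. Then 100 μM 2'-(4-methylumbelliferyl)-α-D-N-acetylneuraminic acid, 15 min at 37 °C, stopped with 5 volumes 0.2 M glycine-NaOH pH 11. Fluorescence read-out. IC50 from log(inhibitor) vs normalized response, cross-checked against the linear region of the fractional-activity curve.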

[9] = target: T1, Neuraminidase; assay: Inhibition of Influenza A virus (A/Oklahoma/3052/2009(H1N1)) neuraminidase using fluorogenic substrate 2'-(4-methylumbelliferyl)-alpha-D-N-acetylneuraminic acid preincubated with inhibitor for 30 mins measured after 15 mins by fluorescence analysis; procedure, shortened: as §1
[10] = target: Neuraminidase (Influenza B virus (strain B/Lee/1940), UniProt P03474); assay: Inhibition of Influenza B virus (B/Lee/1940) neuraminidase using fluorogenic substrate 2'-(4-methylumbelliferyl)-alpha-D-N-acetylneuraminic acid preincubated with inhibitor for 30 mins measured after 15 mins by fluorescence analysis; procedure, shortened: as §2
[11] = target: Neuraminidase (Influenza A virus (A/Puerto Rico/8/1934(H1N1)), UniProt P03468); assay: Inhibition of Influenza A virus (A/Puerto Rico/8/1934(H1N1)) neuraminidase using fluorogenic substrate 2'-(4-methylumbelliferyl)-alpha-D-N-acetylneuraminic acid preincubated with inhibitor for 30 mins measured after 15 mins by fluorescence analysis; procedure, shortened: as §2
[12] = target: T1, Neuraminidase; assay: Inhibition of influenza A virus avian N9 neuraminidase
[13] = target: Neuraminidase (Influenza A virus (strain A/Udorn/307/1972 H3N2), UniProt P0DOF9); assay: Inhibition of Influenza A virus (A/udorn/1972(H3N2)) neuraminidase using fluorogenic substrate 2'-(4-methylumbelliferyl)-alpha-D-N-acetylneuraminic acid preincubated with inhibitor for 30 mins measured after 15 mins by fluorescence analysis; procedure, shortened: as §1

## CCCC(CCC)Cc1cc(C(=O)O)ccc1N1C(=O)CCC1(CO)CO
[1]
  IC50: 190 µM
[2]
  IC50: 0.5 µM

## O=C(O)c1ccc(N2C(=O)CCC2(CO)CO)c(COc2ccccc2)c1
[3]
  IC50: 40 µM
[4]
  IC50: 400 µM

## CCC(CC)OCc1cc(C(=O)O)ccc1N1C(=O)CCC1(CO)CO
[3]
  IC50: 0.5 µM
[4]
  IC50: 0.8 µM
[5]
  IC50: 30 µM
[6]
  IC50: 1 µM

## O=C(O)c1ccc(N2C(=O)CCC2(CO)CO)c(COCc2ccccc2)c1
[3]
  IC50: 200 µM
[4]
  IC50: 1600 µM

## CC(=O)N[C@H]1[C@H]([C@H](O)[C@H](O)CO)OC(C(=O)O)=C[C@@H]1O [NEU5AC2EN]
[7]
  Ki: 4 µM
[8]
  Ki: 4 µM

## CC(C)OCc1cc(C(=O)O)ccc1N1C(=O)CCC1(CO)CO
[3]
  IC50: 4000 µM
[6]
  IC50: > 10000 µM

## CC(C)Cc1cc(C(=O)O)ccc1N1C(=O)CCC1(CO)CO
[1]
  IC50: 140 µM
[3]
  IC50: 3 µM

## CCC(=Cc1cc(C(=O)O)ccc1N1C(=O)CCC1(CO)CO)CC
[1]
  IC50: 120 µM
[9]
  IC50: 3.4 µM
[2]
  IC50: 0.41 µM

## CCC(CC)Nc1cc(C(=O)O)ccc1N1C(=O)CCC1(CO)CO
[10]
  IC50: 271 µM
[11]
  IC50: 79 µM
[12]
  IC50: 0.048 µM
[13]
  IC50: 0.49 µM

## CCC(CC)Cc1cc(C(=O)O)ccc1N1C(=O)CCC1(CO)CO
[1]
  IC50: 32 µM
[9]
  IC50: 3.2 µM
[2]
  IC50: 0.2 µM

## CCC(C)OCc1cc(C(=O)O)ccc1N1C(=O)CCC1(CO)CO (centres undefined)
[3]
  IC50: 0.2 µM
[4]
  IC50: 11 µM
[5]
  IC50: 80 µM

Source: ChEMBL document CHEMBL2046418, “Pyrrolidinobenzoic acid inhibitors of influenza virus neuraminidase: the hydrophobic side chain influences type A subtype selectivity” (Bioorg Med Chem, 2012)
